Test results from ChEMBL document CHEMBL3259662 (ACS Med Chem Lett, 2014).
Values after ≈ are worked out from the molar mass of the structure shown. Values belong to the compound of their own block, whether it stands above or below them. Active and inactive are the calls of the source. No cut-off for these calls is given here. Peptide text beside a SMILES is read from it. * marks the point of attachment. Boc = CC(C)(C)OC(=O)*; NHBn = c1ccc(CN*)cc1

Tests used:
LLC-PK1 = assay: Cytotoxicity against pig LLC-PK1 cells assessed as cell viability after 48 hrs by neutral red uptake assay; format: cell-based, Sus scrofa; settings: llc-pk1, 48 h
Method in brief: (§1)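 Neutral red uptake assay in human cancer lines SK-MEL, KB, BT-549 and SK-OV-3 and in noncancerous mammalian kidney cells VERO and LLC-PK1. The highest tested concentration was 10 μg/mL.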

Cryptococcus neoformans [1] = assay: Antifungal activity against Cryptococcus neoformans ATCC 90113 at 20 ug/ml after 70 to 74 hrs by CLSI method; format: functional, organism-based
Method in brief: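 C. neoformans screened per the CLSI protocol at the highest tested concentration of 20 μg/mL. Compounds showing no activity at this level were scored not active.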

Escherichia coli = assay: Antibacterial activity against Escherichia coli ATCC 35218 after 16 to 20 hrs by CLSI method; format: functional, organism-based
SK-MEL = assay: Cytotoxicity against human SK-MEL cells assessed as cell viability after 48 hrs by neutral red uptake assay; format: cell-based; method in brief: as §1
Candida albicans = assay: Antifungal activity against Candida albicans by CLSI method; format: functional, organism-based
SK-OV-3 = assay: Cytotoxicity against human SKOV3 cells assessed as cell viability after 48 hrs by neutral red uptake assay; format: cell-based; settings: sk-ov-3, 48 h; method in brief: as §1
Nakaseomyces glabratus = assay: Antifungal activity against Candida glabrata by CLSI method; format: functional, organism-based
Aspergillus fumigatus = assay: Antifungal activity against Aspergillus fumigatus by CLSI method; format: functional, organism-based
Cryptococcus neoformans [2] = assay: Antifungal activity against Cryptococcus neoformans ATCC 90113 after 70 to 74 hrs by CLSI method; format: functional, organism-based; settings: for IC50 / MIC: Cryptococcus neoformans, ATCC 90113
Method in brief: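 Growth inhibition of C. neoformans per the CLSI protocol. […] MIC is the lowest test concentration with no detectable growth. MFC is the lowest concentration killing 100% of the organism.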

KB = assay: Cytotoxicity against human KB cells assessed as cell viability after 48 hrs by neutral red uptake assay; format: cell-based; method in brief: as §1
BT-549 = assay: Cytotoxicity against human BT549 cells assessed as cell viability after 48 hrs by neutral red uptake assay; format: cell-based; settings: bt-549, 48 h; method in brief: as §1
Vero = assay: Cytotoxicity against African green monkey Vero cells assessed as cell viability after 48 hrs by neutral red uptake assay; format: cell-based; settings: chlorocebus sabaeus; method in brief: as §1
Pichia kudriavzevii = assay: Antifungal activity against Candida krusei by CLSI method; format: functional, organism-based
[3] = Selectivity index, ratio of cytotoxicity for human SKOV3 cells to IC50 for Cryptococcus neoformans ATCC 90113; format: toxicity, cell-based, SK-OV-3; settings: read-out: Selectivity Index
[4] = Selectivity index, ratio of cytotoxicity for human SK-MEL cells to IC50 for Cryptococcus neoformans ATCC 90113; format: toxicity, cell-based; settings: read-out: Selectivity Index
[5] = Selectivity index, ratio of cytotoxicity for African green monkey Vero cells to IC50 for Cryptococcus neoformans ATCC 90113; format: toxicity, cell-based; settings: read-out: Selectivity Index
[6] = Retention time of the compound by reverse phase HPLC analysis; format: physicochemical
Method in brief: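 Reverse-phase HPLC on a C-18 column (25 cm × 4.6 mm, 5 μM) at 1 mL/min over 40 min. The gradient ran 85−5% with A = 0.1% TFA in H2O and B = 0.1% TFA in CH3CN. Detection was at 220 nm.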

[7] = Selectivity index, ratio of cytotoxicity for pig LLC-PK1 cells to IC50 for Cryptococcus neoformans ATCC 90113; format: toxicity, cell-based; settings: read-out: Selectivity Index
[8] = Selectivity index, ratio of cytotoxicity for human BT549 cells to IC50 for Cryptococcus neoformans ATCC 90113; format: toxicity, cell-based, BT-549; settings: read-out: Selectivity Index
[9] = Selectivity index, ratio of cytotoxicity for human KB cells to IC50 for Cryptococcus neoformans ATCC 90113; format: toxicity, cell-based; settings: read-out: Selectivity Index

SMILES: COC(=O)[C@H](CCCNC(=N)N)NC(=O)[C@H](Cc1c[nH]c(-c2ccccc2)n1)NC(=O)[C@@H](N)CCCNC(=N)N
Activity (LLC-PK1): > 10 µg/mL
Activity (Cryptococcus neoformans [1]): inactive
Activity (Escherichia coli): inactive
Activity (SK-MEL): > 10 µg/mL
Activity (Candida albicans): inactive
Activity (SK-OV-3): > 10 µg/mL
Activity (Nakaseomyces glabratus): inactive
Activity (Aspergillus fumigatus): inactive
Activity (KB): > 10 µg/mL
Activity (BT-549): > 10 µg/mL
Activity (Vero): > 10 µg/mL
Activity (Pichia kudriavzevii): inactive

SMILES: Cc1ccc(-c2nc(C[C@H](NC(=O)[C@H](CCCNC(=N)N)NC(=O)OC(C)(C)C)C(=O)N[C@@H](CCCNC(=N)N)C(=O)NCc3ccccc3)c[nH]2)cc1
Activity (LLC-PK1): > 10 µg/mL
Activity (Escherichia coli): inactive
Activity (SK-MEL): > 10 µg/mL
Activity (Candida albicans): inactive
selectivity ratio [3]: > 4.6
Activity (SK-OV-3): > 10 µg/mL
Activity (Nakaseomyces glabratus): inactive
selectivity ratio [4]: > 4.6
selectivity ratio [5]: > 4.6
Activity (Aspergillus fumigatus): inactive
MFC100 (Cryptococcus neoformans [2]): 2.5 µg/mL (≈ 3.35 µM)
IC50 (Cryptococcus neoformans [2]): 2.15 µg/mL (≈ 2.88 µM)
MIC (Cryptococcus neoformans [2]): 2.5 µg/mL (≈ 3.35 µM)
Retention_time [6]: 19.41 min
selectivity ratio [7]: > 4.6
Activity (KB): > 10 µg/mL
Activity (BT-549): > 10 µg/mL
Activity (Vero): > 10 µg/mL
selectivity ratio [8]: > 4.6
Activity (Pichia kudriavzevii): inactive
selectivity ratio [9]: > 4.6

SMILES: COC(=O)[C@H](CCCNC(=N)N)NC(=O)[C@H](Cc1c[nH]c(-c2ccc(OC)cc2)n1)NC(=O)[C@H](CCCNC(=N)N)NC(=O)OC(C)(C)C
Activity (LLC-PK1): > 10 µg/mL
Activity (Escherichia coli): inactive
Activity (SK-MEL): > 10 µg/mL
Activity (Candida albicans): inactive
selectivity ratio [3]: > 2.5
Activity (SK-OV-3): > 10 µg/mL
Activity (Nakaseomyces glabratus): inactive
selectivity ratio [4]: > 2.5
selectivity ratio [5]: > 2.5
Activity (Aspergillus fumigatus): inactive
MFC100 (Cryptococcus neoformans [2]): 5 µg/mL (≈ 7.27 µM)
IC50 (Cryptococcus neoformans [2]): 4.06 µg/mL (≈ 5.9 µM)
MIC (Cryptococcus neoformans [2]): 5 µg/mL (≈ 7.27 µM)
Retention_time [6]: 13.59 min
selectivity ratio [7]: > 2.5
Activity (KB): > 10 µg/mL
Activity (BT-549): > 10 µg/mL
Activity (Vero): > 10 µg/mL
selectivity ratio [8]: > 2.5
Activity (Pichia kudriavzevii): inactive
selectivity ratio [9]: > 2.5

SMILES: CC(C)(C)OC(=O)N[C@@H](CCCNC(=N)N)C(=O)N[C@@H](Cc1c[nH]c(-c2ccccc2)n1)C(=O)N[C@@H](CCCNC(=N)N)C(=O)NCc1ccccc1
Activity (LLC-PK1): > 10 µg/mL
Activity (Escherichia coli): inactive
Activity (SK-MEL): > 10 µg/mL
Activity (Candida albicans): inactive
selectivity ratio [3]: > 14.9
Activity (SK-OV-3): > 10 µg/mL
Activity (Nakaseomyces glabratus): inactive
selectivity ratio [4]: > 14.9
selectivity ratio [5]: > 14.9
Activity (Aspergillus fumigatus): inactive
MFC100 (Cryptococcus neoformans [2]): 1.25 µg/mL (≈ 1.71 µM)
IC50 (Cryptococcus neoformans [2]): 0.67 µg/mL (≈ 0.914 µM)
MIC (Cryptococcus neoformans [2]): 1.25 µg/mL (≈ 1.71 µM)
Retention_time [6]: 17.63 min
selectivity ratio [7]: > 14.9
Activity (KB): > 10 µg/mL
Activity (BT-549): > 10 µg/mL
Activity (Vero): > 10 µg/mL
selectivity ratio [8]: > 14.9
Activity (Pichia kudriavzevii): inactive
selectivity ratio [9]: > 14.9

SMILES: N=C(N)NCCC[C@H](NC(=O)[C@H](Cc1c[nH]cn1)NC(=O)[C@@H](N)CCCNC(=N)N)C(=O)NCc1ccccc1 (H-Arg-His-Arg-NHBn)
Activity (LLC-PK1): > 10 µg/mL
Activity (Cryptococcus neoformans [1]): inactive
Activity (Escherichia coli): inactive
Activity (SK-MEL): > 10 µg/mL
Activity (Candida albicans): inactive
Activity (SK-OV-3): > 10 µg/mL
Activity (Nakaseomyces glabratus): inactive
Activity (Aspergillus fumigatus): inactive
Activity (KB): > 10 µg/mL
Activity (BT-549): > 10 µg/mL
Activity (Vero): > 10 µg/mL
Activity (Pichia kudriavzevii): inactive

SMILES: COC(=O)[C@H](CCCNC(=N)N)NC(=O)[C@H](Cc1c[nH]c(-c2ccc(-c3ccccc3)cc2)n1)NC(=O)[C@H](CCCNC(=N)N)NC(=O)OC(C)(C)C
Activity (LLC-PK1): > 10 µg/mL
Activity (Escherichia coli): inactive
Activity (SK-MEL): > 10 µg/mL
Activity (Candida albicans): inactive
selectivity ratio [3]: > 12.5
Activity (SK-OV-3): > 10 µg/mL
Activity (Nakaseomyces glabratus): inactive
selectivity ratio [4]: > 12.5
selectivity ratio [5]: > 12.5
Activity (Aspergillus fumigatus): inactive
MFC100 (Cryptococcus neoformans [2]): 1.25 µg/mL (≈ 1.7 µM)
IC50 (Cryptococcus neoformans [2]): 0.8 µg/mL (≈ 1.09 µM)
MIC (Cryptococcus neoformans [2]): 1.25 µg/mL (≈ 1.7 µM)
Retention_time [6]: 18.64 min
selectivity ratio [7]: > 12.5
Activity (KB): > 10 µg/mL
Activity (BT-549): > 10 µg/mL
Activity (Vero): > 10 µg/mL
selectivity ratio [8]: > 12.5
Activity (Pichia kudriavzevii): inactive
selectivity ratio [9]: > 12.5

Now from value to compound, other results behind:

IC50 (Cryptococcus neoformans [2]): 19 µg/mL (≈ 39.5 µM)
SMILES: COC(=O)[C@H](CCCNC(=N)N)NC(=O)[C@H](Cc1c[nH]cn1)NC(=O)[C@@H](N)CCCNC(=N)N (H-Arg-His-Arg-OMe)
Activity (LLC-PK1): > 10 µg/mL
Activity (Cryptococcus neoformans [1]): inactive
Activity (Escherichia coli): inactive
Activity (SK-MEL): > 10 µg/mL
Activity (Candida albicans): inactive
Activity (SK-OV-3): > 10 µg/mL
Activity (Nakaseomyces glabratus): inactive
Activity (Aspergillus fumigatus): inactive
Activity (KB): > 10 µg/mL
Activity (BT-549): > 10 µg/mL
Activity (Vero): > 10 µg/mL
Activity (Pichia kudriavzevii): inactive

IC50 (Cryptococcus neoformans [2]): 19.7 µg/mL (≈ 34.5 µM)
SMILES: COC(=O)[C@H](CCCNC(=N)N)NC(=O)[C@H](Cc1c[nH]c(-c2ccc(C)cc2)n1)NC(=O)[C@@H](N)CCCNC(=N)N
Activity (LLC-PK1): > 10 µg/mL
Activity (Cryptococcus neoformans [1]): inactive
Activity (Escherichia coli): inactive
Activity (SK-MEL): > 10 µg/mL
Activity (Candida albicans): inactive
Activity (SK-OV-3): > 10 µg/mL
Activity (Nakaseomyces glabratus): inactive
Activity (Aspergillus fumigatus): inactive
Activity (KB): > 10 µg/mL
Activity (BT-549): > 10 µg/mL
Activity (Vero): > 10 µg/mL
Activity (Pichia kudriavzevii): inactive

IC50 (Cryptococcus neoformans [2]): 9.71 µg/mL (≈ 14.5 µM)
Retention_time [6]: 14.76 min
SMILES: COC(=O)[C@H](CCCNC(=N)N)NC(=O)[C@H](Cc1c[nH]c(-c2ccc(C)cc2)n1)NC(=O)[C@H](CCCNC(=N)N)NC(=O)OC(C)(C)C
Activity (LLC-PK1): > 10 µg/mL
Activity (Cryptococcus neoformans [1]): inactive
Activity (Escherichia coli): inactive
Activity (SK-MEL): > 10 µg/mL
Activity (Candida albicans): inactive
selectivity ratio [3]: > 1
Activity (SK-OV-3): > 10 µg/mL
Activity (Nakaseomyces glabratus): inactive
selectivity ratio [4]: > 1
selectivity ratio [5]: > 1
Activity (Aspergillus fumigatus): inactive
selectivity ratio [7]: > 1
Activity (KB): > 10 µg/mL
Activity (BT-549): > 10 µg/mL
Activity (Vero): > 10 µg/mL
selectivity ratio [8]: > 1
Activity (Pichia kudriavzevii): inactive
selectivity ratio [9]: > 1

IC50 (Cryptococcus neoformans [2]): 10.4 µg/mL (≈ 15.8 µM)
Retention_time [6]: 11.89 min
SMILES: COC(=O)[C@H](CCCNC(=N)N)NC(=O)[C@H](Cc1c[nH]c(-c2ccccc2)n1)NC(=O)[C@H](CCCNC(=N)N)NC(=O)OC(C)(C)C
Activity (LLC-PK1): > 10 µg/mL
Activity (Cryptococcus neoformans [1]): inactive
Activity (Escherichia coli): inactive
Activity (SK-MEL): > 10 µg/mL
Activity (Candida albicans): inactive
Activity (SK-OV-3): > 10 µg/mL
Activity (Nakaseomyces glabratus): inactive
Activity (Aspergillus fumigatus): inactive
Activity (KB): > 10 µg/mL
Activity (BT-549): > 10 µg/mL
Activity (Vero): > 10 µg/mL
Activity (Pichia kudriavzevii): inactive

Retention_time [6]: 10.75 min
SMILES: COC(=O)[C@H](CCCNC(=N)N)NC(=O)[C@H](Cc1c[nH]cn1)NC(=O)[C@H](CCCNC(=N)N)NC(=O)OC(C)(C)C (Boc-Arg-His-Arg-OMe)
Activity (LLC-PK1): > 10 µg/mL
Activity (Cryptococcus neoformans [1]): inactive
Activity (Escherichia coli): inactive
Activity (SK-MEL): > 10 µg/mL
Activity (Candida albicans): inactive
Activity (SK-OV-3): > 10 µg/mL
Activity (Nakaseomyces glabratus): inactive
Activity (Aspergillus fumigatus): inactive
Activity (KB): > 10 µg/mL
Activity (BT-549): > 10 µg/mL
Activity (Vero): > 10 µg/mL
Activity (Pichia kudriavzevii): inactive
